Measurements collected from several papers.
Compare with care: the assays were run in different laboratories.
Medium: plasma

SMILES | species | route | dose | notes | AUC(0-t)
C[C@H]1[C@@H](O)O[C@@H]2O[C@@]3(C)CC[C@H]4[C@H](C)CC[C@@H]1[C@@]24OO3 | male Sprague-Dawley rat | oral | 10 mg/kg |  | 234 ng·h/mL
Cn1c(=O)c2[nH]cnc2n(C)c1=O | male Sprague-Dawley rat | intravenous | 11.25 mg/kg |  | 24900 ng·h/mL
C1=C/COCc2cc(ccc2OCCN2CCCC2)Nc2nccc(n2)-c2cccc(c2)COC/1 | male Sprague-Dawley rat | oral | 36 mg/kg |  | 3120 ng·h/mL
Nc1ccn([C@@H]2O[C@H](CO)[C@@H](O)C2(F)F)c(=O)n1 | male Sprague-Dawley rat | intraperitoneal | 5 mg/kg |  | 22900 ng·h/mL
CCCc1nc2c(C)cc(-c3nc4ccccc4n3C)cc2n1Cc1ccc(-c2ccccc2C(=O)O)cc1 | male Sprague-Dawley rat | oral | 8 mg/kg | single dose | 1940 ng·h/mL
COc1nc(-c2cccc(-c3ccccc3)c2C)ccc1CNCCNC(=O)CCCCCCCCCCC(=O)N1CCN(CCNC(=O)c2cc3c(=O)n4cccc(C)c4nc3n(CCc3cccs3)c2=N)CC1 | male Sprague-Dawley rat | intravenous | 2 mg/kg |  | 1620 ng·h/mL
Cc1ccc2c(c1)C(=O)[C@]1(O)CCN(c3ccc4nc(C)ccc4c3)C1=N2.Cl | female rat | subcutaneous | 40 mg/kg | multiple doses, once daily | 17 µM·h
CONC(=O)c1cccc2c1cc(C)n2-c1nc2c(c(NCc3ccccc3)n1)CCCN2 | male Sprague-Dawley rat | intravenous | 1 mg/kg | single dose | 20.1 ng·h/mL
C[C@H]1Oc2cc(cnc2N)-c2c(nn(C)c2C#N)CN(C)C(=O)c2ccc(F)cc21 | male Sprague-Dawley rat | oral | 10 mg/kg |  | 3160 ng·h/mL
C[C@@]12C[C@@]3(O)O[C@@H](O1)[C@]1(COC(=O)c4ccccc4)[C@H]3C[C@@]12O[C@@H]1O[C@H](CO)[C@@H](O)[C@H](O)[C@H]1O | male Sprague-Dawley rat | oral | 80 mg/kg |  | 3.74 ng·h/mL
C=CC(=O)N1CCC[C@@H](n2nc(-c3ccc(Oc4ccccc4)cc3)c3c(N)ncnc32)C1 | rat | oral | 40 mg/kg |  | 304 ng·h/mL
CC(=O)c1c(C)c2cnc(Nc3ccc(N4CCNCC4)cn3)nc2n(C2CCCC2)c1=O | male Sprague-Dawley rat | intravenous | 5 mg/kg |  | 1900 ng·h/mL
CCOc1c([C@H](C)n2nc(C)c3c(N)ncnc32)cc(Cl)c(F)c1[C@@H]1CNC(=O)C1 | male Sprague-Dawley rat | oral | 2 mg/kg | single dose | 4580 ng·h/mL
COc1ccc(N(Cc2csc(-c3ccccc3)n2)C(=O)CCCCCC(=O)NO)cc1 | female Sprague-Dawley rat | intravenous | 5 mg/kg |  | 29.9 ng·h/mL
COc1cc(-c2cc(C(C)=O)n3ccccc23)c(OC)cc1Cn1ccnc1 | male Sprague-Dawley rat | intravenous | 5 mg/kg |  | 4280 ng·h/mL
CC[C@@H]([C@H](C)O)n1ncn(-c2ccc(N3CCN(c4ccc(OC[C@@H]5CO[C@@](Cn6cncn6)(c6ccc(F)cc6F)C5)cc4)CC3)cc2)c1=O | Sprague-Dawley rat | oral | 40 mg/kg |  | 6550 ng·h/mL
CCCCC(=O)Nc1ccc(-c2ccc3ncn(CCC)c(=O)c3c2)cn1 | male rat | intravenous | 2.5 mg/kg |  | 2560 ng·h/mL
O=C1CCC(N2Cc3cc(C4CCN(Cc5ccccc5)CC4)ccc3C2=O)C(=O)N1 (stereo not drawn) | male Sprague-Dawley rat | intravenous | 1 mg/kg |  | 309 ng·h/mL
